# Activity calls are given as the source filed them. The calls are words filed in the database; no cut-off is given here.
# How the values were obtained:
# [1] = Equilibrium solubility of the compound at pH 4 after 16 hrs by mass spectrometric analysis; assay type: physicochemical; settings: buffer
# [2] = Dose normalized AUC in beagle dog at 0.3 mg/kg, po fasted 12 hrs prior to compound administration via cassette dosing and fed 2 hrs post dose; assay type: ADME, organism-based, Canis lupus familiaris; settings: in vivo
# In short: (§1)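 Pharmacokinetics in Beagle dogs, n = 3 per group, after i.v. and p.o. dosing. AUC and Cmax are reported dose-normalized.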
# [3] = Terminal elimination half life in wild type Sprague-Dawley rat at 1 mg/kg, iv or 3 mg/kg, po; assay type: ADME, organism-based; settings: in vivo, read-out: beta t1/2 (converted)
# In short: (§2)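 Male wild-type Sprague–Dawley rats, n = 3 per group, housed under Swiss animal-welfare conditions (12 h light/dark, 22−24 °C). Each group received separate i.v. and oral doses, with plasma profiles used for PK parameters.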
# [4] = AUC (0 to 10.5 hrs) in MSU-induced beagle dog acute synovitis model at 15 mg/kg; assay type: ADME, organism-based, Canis lupus familiaris; set-up: time < 10.5 hr, dose 15 mg/kg; settings: in vivo
# In short: (§3)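 Dog uric acid-induced acute synovitis model. Groups were vehicle, the test article at 5 or 15 mg/kg, and meloxicam at 0.2 mg/kg as positive control. Exposure is reported as AUC over 0–10.5 h.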
# [5] = Dose normalized Cmax in wild type Sprague-Dawley rat at 1 mg/kg, iv or 3 mg/kg, po; assay type: ADME, organism-based; settings: in vivo
# In short: (§4)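 Pharmacokinetics in male Sprague–Dawley rats, n = 3 per group, after i.v. and p.o. dosing. AUC and Cmax are reported dose-normalized.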
# [6] = Half life in beagle dog liver microsomes at 5 uM preincubated for 3 mins followed by NADPH addition measured after 1 hr by HPLC/MS analysis; assay type: ADME, Canis lupus familiaris
# [7] = Terminal elimination half life in beagle dog at 0.1 mg/kg, iv or 0.3 mg/kg, po fasted 12 hrs prior to compound administration via cassette dosing and fed 2 hrs post dose; assay type: ADME, organism-based, Canis lupus familiaris; settings: in vivo, read-out: beta t1/2 (converted)
# In short: (§5)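 Beagle dogs, n = 3 per group, dosed i.v. and orally. PK parameters were derived from blood/plasma profiles, with exposure values dose-normalized.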
# [8] = target: T1, Mitogen-activated protein kinase kinase kinase 8 (Homo sapiens, UniProt P41279); experiment: Inhibition of COT in LPS-stimulated human whole blood assessed as reduction in TNFalpha release incubated for 30 mins followed by stimulation with LPS for 3 hrs by HTRF assay; assay type: tissue-based
# T1 sequence (P41279 whole entry): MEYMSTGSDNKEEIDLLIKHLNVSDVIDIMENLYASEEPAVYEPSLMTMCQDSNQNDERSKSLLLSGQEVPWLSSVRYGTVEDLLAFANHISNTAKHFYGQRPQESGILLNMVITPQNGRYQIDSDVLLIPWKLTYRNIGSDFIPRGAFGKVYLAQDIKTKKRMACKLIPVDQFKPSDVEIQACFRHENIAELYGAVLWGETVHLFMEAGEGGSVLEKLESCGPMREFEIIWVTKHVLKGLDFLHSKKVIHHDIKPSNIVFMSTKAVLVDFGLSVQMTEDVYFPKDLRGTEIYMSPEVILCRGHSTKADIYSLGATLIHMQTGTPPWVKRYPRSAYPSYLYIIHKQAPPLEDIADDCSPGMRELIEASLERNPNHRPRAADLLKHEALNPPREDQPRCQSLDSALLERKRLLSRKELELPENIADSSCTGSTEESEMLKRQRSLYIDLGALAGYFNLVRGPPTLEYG
# In short: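 Human whole blood was stimulated with LPS, and TNFα release was measured as IC50.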
# [9] = Dose normalized Cmax in beagle dog at 0.1 mg/kg, iv or 0.3 mg/kg, po fasted 12 hrs prior to compound administration via cassette dosing and fed 2 hrs post dose; assay type: ADME, organism-based, Canis lupus familiaris; settings: in vivo; in short: as §1
# [10] = Dose normalized AUC in wild type Sprague-Dawley rat at 1 mg/kg, iv; assay type: ADME, organism-based; settings: in vivo; in short: as §4
# [11] = target: T1, Mitogen-activated protein kinase kinase kinase 8; experiment: Inhibition of COT in LPS-stimulated human PBMC assessed as reduction in TNFalpha release incubated for 1 hr followed by stimulation with LPS for 4 hrs by HTRF assay
# In short: (§6)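 Primary human PBMCs were stimulated with LPS. Read-outs were pERK, TNFα release, or p65 phosphorylation, each reported as IC50.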
# [12] = Mean residence time in beagle dog at 0.1 mg/kg, iv or 0.3 mg/kg, po fasted 12 hrs prior to compound administration via cassette dosing and fed 2 hrs post dose; assay type: ADME, organism-based, Canis lupus familiaris; settings: in vivo; in short: as §1
# [13] = Clearance in wild type Sprague-Dawley rat at 1 mg/kg, iv or 3 mg/kg, po; assay type: ADME, organism-based; settings: in vivo; in short: as §4
# [14] = Metabolic stability in bile-duct cannulated Sprague-Dawley rat assessed as parent compound remaining in kidney at 3 mg/kg, iv measured over 8 hrs post dose; assay type: ADME, organism-based; settings: read-out: Stability
# In short: (§7)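 Bile-duct cannulated rats dosed in vivo. Parent and metabolites in each matrix were expressed as relative peak areas of the drug-related components detected, at the stated sampling time or collection period post dose.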
# [15] = Half life in wild type Sprague-Dawley rat liver microsomes at 5 uM preincubated for 3 mins followed by NADPH addition measured after 1 hr by HPLC/MS analysis; assay type: ADME
# [16] = Protein binding in human plasma at 5 uM after 4 hrs by rapid equilibrium dialysis method; assay type: ADME, cell-free; settings: read-out: PPB (converted)
# [17] = Oral bioavailability in wild type Sprague-Dawley rat at 3 mg/kg; assay type: ADME, organism-based; settings: in vivo; in short: as §2
# [18] = Half life in wild type Sprague-Dawley rat liver S9 fraction at 1 uM in absence of NADPH by HPLC/MS analysis
# [19] = Equilibrium solubility of the compound at pH 6.8 after 16 hrs by mass spectrometric analysis; assay type: physicochemical; settings: buffer
# [20] = Dose normalized AUC in wild type Sprague-Dawley rat at 3 mg/kg, po; assay type: ADME, organism-based; settings: in vivo; in short: as §4
# [21] = Octanol-water partition coefficient, log P of the compound by shake-flask method; assay type: physicochemical
# [22] = Tmax in wild type Sprague-Dawley rat at 1 mg/kg, iv or 3 mg/kg, po; assay type: ADME, organism-based; settings: in vivo; in short: as §2
# [23] = Half life in beagle dog liver S9 fraction at 1 uM in absence of NADPH by HPLC/MS analysis
# [24] = Antiinflammatory activity in human PBMC assessed as inhibition of uric acid induced-IL-1beta formation stimulated with MSU crystals after 3 hrs in presence of ATP; assay type: functional, cell-based
# [25] = target: T1, Mitogen-activated protein kinase kinase kinase 8; experiment: Inhibition of human COT (66 to 395 residues) expressed in Sf21 cells using 5-Fluo-Ahx-AGAGSGQLIDSNleANSFVGTR-NH2 as substrate after 60 mins by caliper microfluidic mobility shift assay
# [26] = Dose normalized AUC in beagle dog at 0.1 mg/kg, iv fasted 12 hrs prior to compound administration via cassette dosing and fed 2 hrs post dose; assay type: ADME, organism-based, Canis lupus familiaris; settings: in vivo; in short: as §1
# [27] = Oral bioavailability in beagle dog at 0.3 mg/kg fasted 12 hrs prior to compound administration via cassette dosing and fed 2 hrs post dose; assay type: ADME, organism-based, Canis lupus familiaris; settings: in vivo; in short: as §5
# [28] = Metabolic stability in bile-duct cannulated Sprague-Dawley rat assessed as parent compound remaining in liver at 3 mg/kg, iv measured over 8 hrs post dose; assay type: ADME, organism-based; settings: read-out: Stability; in short: as §7
# [29] = target: T1, Mitogen-activated protein kinase kinase kinase 8; experiment: Inhibition of COT in LPS-stimulated human PBMC assessed as reduction in ERK1/2 phosphorylation incubated for 60 mins followed by LPS stimulation for 12 mins by flow cytometric analysis; in short: as §6
# [30] = Mean residence time in wild type Sprague-Dawley rat at 1 mg/kg, iv or 3 mg/kg, po; assay type: ADME, organism-based; settings: in vivo; in short: as §4
# [31] = Clearance in beagle dog at 0.1 mg/kg, iv or 0.3 mg/kg, po fasted 12 hrs prior to compound administration via cassette dosing and fed 2 hrs post dose; assay type: ADME, organism-based, Canis lupus familiaris; settings: in vivo; in short: as §1
# Canis familiaris = experiment: Antiinflammatory activity in MSU-induced beagle dog acute synovitis model assessed as prevention of inflammation-driven lameness at 15 mg/kg, administered once a week 3 hrs post MSU injection measured after 6 hrs post last dose; assay type: functional, organism-based; settings: Canis lupus familiaris
# In short: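 Lameness was induced in dogs by uric acid injection into the joint. Treatment was vehicle, test article at 5 or 15 mg/kg, or meloxicam 0.2 mg/kg. Vertical peak force of the affected limb was measured on a force plate while trotting. The read-out was the time after treatment for that force to recover to 60% of the value measured before lameness.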
# [32] = AUC (0 to 10.5 hrs) in MSU-induced beagle dog acute synovitis model at 5 mg/kg; assay type: ADME, organism-based, Canis lupus familiaris; set-up: time < 10.5 hr, dose 5 mg/kg; settings: in vivo; in short: as §3
structure (smiles),measurement,setting,value
CC(CN1CCOCC1)Nc1ccc2cc(-n3cnc4cnc5cnc(-c6ccncc6)cc5c43)ccc2n1 (racemic),solubility thermodynamic at 16 h,[1],> 1000 µM
same,AUC/dose,[2],957 nmol·h
same,half-life,[3],2.1 h
same,AUC,[4],4575 nmol·h
same,Cmax/dose,[5],12 nM
same,half-life at 5 µM,[6],0.167 h
same,half-life,[7],3.2 h
same,IC50,[8],200 nM
same,Cmax/dose,[9],61 nM
same,AUC/dose,[10],119 nmol·h
same,IC50,[11],60 nM
same,MRT,[12],2.4 h
same,clearance,[13],277 mL/min/kg
same,remaining at 8 h,[14],22%
same,half-life at 5 µM,[15],3 min
same,"fraction unbound at 4 h, 5 µM",[16],0.03
same,bioavailability,[17],26%
same,half-life at 1 µM,[18],< 5 min
same,solubility thermodynamic at 16 h,[19],136 µM
same,AUC/dose,[20],31 nmol·h
same,logP,[21],3.3
same,Tmax,[22],0.3 h
same,half-life at 1 µM,[23],> 2 h
same,IC50,[24],200 nM
same,IC50,[25],6 nM
same,AUC/dose,[26],1570 nmol·h
same,bioavailability,[27],61%
same,remaining at 8 h,[28],28%
same,IC50,[29],60 nM
same,MRT,[30],1.2 h
same,clearance,[31],25 mL/min/kg
same,Activity,Canis familiaris,Active
same,AUC,[32],2057 nmol·h

# Reference: ChEMBL document CHEMBL3853320, “Discovery of Imidazoquinolines as a Novel Class of Potent, Selective, and in Vivo Efficacious Cancer Osaka Thyroid (COT) Kinase Inhibitors” (J Med Chem, 2016)
